# KCNK9 block: inhibitors of human KCNK9 two-pore domain potassium channel; actives 1.2% (n = 310,000); HEK293 KCNK9, FluxOR thallium flux fluorescence; hits give low values; B-score at 10 µM; AID 488922; Q9NPC2;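 active means ratio B-score over 3 SD below the library mean, with starting fluorescence within 5 SD of its mean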;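 further: negative B-score means less thallium flux so channel inhibition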
# Target sequence (Q9NPC2 whole entry, looked up, the tested form may be a part): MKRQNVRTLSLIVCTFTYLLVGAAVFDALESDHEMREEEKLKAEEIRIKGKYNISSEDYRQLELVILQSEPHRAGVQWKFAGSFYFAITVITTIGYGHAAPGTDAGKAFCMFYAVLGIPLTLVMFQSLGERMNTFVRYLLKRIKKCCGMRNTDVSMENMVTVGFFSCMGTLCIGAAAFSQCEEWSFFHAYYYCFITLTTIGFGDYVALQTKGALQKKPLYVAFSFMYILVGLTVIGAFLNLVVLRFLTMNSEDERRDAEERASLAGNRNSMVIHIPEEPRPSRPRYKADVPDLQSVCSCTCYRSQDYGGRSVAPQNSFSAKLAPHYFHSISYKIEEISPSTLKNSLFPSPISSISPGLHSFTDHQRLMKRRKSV
# KCNQ1 block: blocks the human KCNQ1 potassium channel | P51787 | CHO-K1 KCNQ1, FluxOR thallium flux fluorescence; hits give high values | B-score at 10 µM | actives 1.3% (n = 310,000);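 active means compounds whose thallium flux B-score, printed positive for inhibition, exceeds three library SD while starting fluorescence stays within three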;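 further: channel opened by potassium depolarization with thallium stimulus after 20 min compound exposure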
# hERG rescue: shields human hERG channel from block by proarrhythmic agents. activation (rescue from dofetilide block), less the hit threshold, % at 10 µM. CHO-hERG, FluxOR thallium flux, dofetilide IC70 present. AID 1511. Q12809. actives 0.51% (n = 310,000);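 active means activation above the mean of controls blocked by dofetilide plus 5 SD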;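 further: thallium influx through hERG after potassium depolarization seen as dye fluorescence rise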
# KCNK3 inh: human KCNK3 channel inhibition, primary screen; CHO-KCNK3 thallium flux, FluxOR fluorescence; hits give low values; O14649; B-score at 10 µM; actives 0.84% (n = 340,000);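 active means B-score under library mean minus 4 SD, starting fluorescence ratio at most library mean plus 5 SD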;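 further: more negative B-score means stronger inhibition of thallium flux through KCNK3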
# KCNQ1 act: potentiates or activates the human KCNQ1 potassium channel | P51787 | CHO-K1 KCNQ1, thallium flux FluxOR fluorescence; hits give high values | B-score at 10 µM | actives 0.35% (n = 310,000);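 active means fluorescence ratio B-score, a plate-corrected score, at least three library SD, with initial intensity B-score within 5 SD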
#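 Assay system: CHO-K1 cells stably expressing KCNQ1; Medium: assay buffer with matched DMSO; Also added: K+/Tl+ depolarizing stimulus; Dosing: single dose; Timing: dye 90 min, compound 20 min, room temperature; Measured by: kinetic FluxOR thallium fluorescence, 10-s 1-Hz baseline, 110-s post-stimulus read; Read-out: peak-minus-minimum fluorescence over initial fluorescence, negative-control normalized, B-scored.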
# KCNK9 block conf: human KCNK9 inhibitor confirmation; actives 43% (n = 4,900); shares compounds with KCNK9 block; HEK293 KCNK9 cells, FluxOR thallium flux fluorescence; inhibition, % at 10 µM;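 active means thallium signal inhibited by more than 5 SD of the compound-free buffer control wells, on both duplicate plates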;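 further: 0% = assay buffer control wells without compound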
# Kir21 sel: selectivity of KCNK9 modulators against mouse Kir2.1; shares compounds with KCNK9 block; Kir2.1 cells, FluxOR thallium flux fluorescence; inhibition, % at 10 µM; actives 4% (n = 4,900);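 active means thallium signal drop more than 5 SD beyond the mean of the no-compound control wells, seen in both duplicate plates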;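 further: signal is fluorescence rise after thallium addition divided by baseline fluorescence; plate controls were assay buffer only for no effect and full block by chlorpromazine control for full effect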
# KCNK9 uninduced: second check of KCNK9 modulator effects in non-induced HEK293 cells; shares compounds with KCNK9 block; FluxOR thallium flux; inhibition, % at 10 µM; actives 40% (n = 4,900); AID 492997;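 active means thallium signal drop beyond 5 SD of the untreated control mean, on both duplicate plates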;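 further: plate controls were buffer only IC0 wells for no effect and SID17386958 at its maximal inhibitory level for full effect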
# Starred values were filed as active, the others as inactive; i = inactive; x = no result shown. In the library only some 3.1% were active in any assay of this set; here they are far more common.
SMILES,KCNK9 block,KCNQ1 block,hERG rescue,KCNK3 inh,KCNQ1 act,KCNK9 block conf,Kir21 sel,KCNK9 uninduced
COc1ccc([N+](=O)[O-])cc1NC(=O)C(C)Sc1nc(-c2ccccc2)cs1 (centres undefined),-8.1*,i,-13,i,i,i,i,31%*
Cc1cccc(Nc2nc(N)nc(-c3oc4ccccc4c3C)n2)c1,-8.9*,i,0,i,i,35%*,i,i
CN(C)S(=O)(=O)c1cccc(COc2ncnc3c(Cl)cc(Cl)cc23)c1,i,i,-2,i,i,x,x,x
COC(=O)C1=C(C)OC(N)=C(C#N)C1c1c(C)nn(-c2ccccc2)c1Cl (centres undefined),-13*,i,-18,i,i,37%*,i,i
Cc1ccc(CN2CCN(Cc3ccccc3C(F)(F)F)CC2)cc1,i,i,-13,i,i,i,i,i
CC[N+](C)(C)CC/C=C1/c2ccccc2Sc2ccc(Cl)cc21,i,i,-6,i,i,x,x,x
CC(=O)N1CC(c2ccccc2)C(c2ccc(Cl)cc2)=N1 (centres undefined),-9*,i,-7,i,i,i,i,i
O=C(Cc1cccc2ccccc12)Nc1ccc(OC(F)F)c(Cl)c1,i,i,-1,i,i,x,x,x
Cn1c(=O)c2c(nc(CN3CCN(c4ccccc4F)CC3)n2CCCc2ccccc2)n(C)c1=O,i,i,-7,i,i,i,i,i
O=c1c2c(-c3ccccc3)csc2ncn1/N=C/c1cccc([N+](=O)[O-])c1O,i,i,-5,i,i,x,x,x
CC(Cc1cccs1)NC(=S)Nc1ccccc1 (centres undefined),i,i,-4,i,i,x,x,x
CN(C)S(=O)(=O)c1cccc(NC(=S)NC23CC4CC(CC(C4)C2)C3)c1,i,i,-1,i,i,x,x,x
N#CC1=C(N)SC(N)=C(C#N)C1c1ccc([N+](=O)[O-])cc1,i,i,-6,i,i,i,i,i
COc1cccc(N2CCN(S(=O)(=O)c3cc4c(cc3C)N(C)CCO4)CC2)c1,i,i,-13,i,i,x,x,x
COc1ccc(S(=O)(=O)n2ccc(C(C)Oc3ccc(-c4ccccc4)c(F)c3)n2)cc1 (centres undefined),-11*,i,-9,i,i,61%*,i,40%*
C(=N/Nc1nc(-c2ccccc2)cc(-c2ccccc2)n1)/c1cccnc1,i,i,-11,i,i,i,i,i
COc1ccc(C)cc1NC(=O)c1ccccc1NS(=O)(=O)c1ccc(Cl)s1,i,i,-16,i,i,x,x,x
Cc1ccc2c(c1)N(C(=O)NC1CCCCC1)C(C)(C)CC2C (centres undefined),i,i,-16,i,i,i,i,i
c1ccc(C2Nc3ccccc3C3OCCCC23)cc1 (centres undefined),i,i,-5,i,i,i,i,i
O=C(N/N=C/c1ccc(-c2cccc(C(F)(F)F)c2)o1)c1cccc(F)c1,-9.9*,i,-19,i,i,i,i,i
CCc1ccc(-c2cc(C)no2)cc1S(=O)(=O)N1CCN(c2ccc(C(C)=O)cc2)CC1,i,i,-18,i,i,x,x,x
FC(F)(F)c1cccc(Cn2c3[n+](c4ccc(C(F)(F)F)cc42)CCCCC3)c1,i,i,-19,i,i,x,x,x
COc1cccc(-c2nn(C)c3sc(C(=O)NCc4ccc(C)o4)cc23)c1,-14*,i,-20,i,i,48%*,i,30%*
COC(=O)c1ccc(NC(=O)Cn2nc(C(=O)Nc3ccc(C)cc3)ccc2=O)cc1,i,i,-6,i,i,x,x,x
Oc1ccc(C[C@H]2CNCCN2CCCCC2CCCCC2)cc1,i,i,-14,i,i,x,x,x
SMILES,KCNK9 block,KCNQ1 block,hERG rescue,KCNK3 inh,KCNQ1 act,KCNK9 block conf,Kir21 sel,KCNK9 uninduced
Cc1ccc(F)c(NC(=O)/C(C#N)=C(\O)c2ccc(C(C)(C)C)cc2)c1,i,7*,-11,i,i,i,i,i
CCc1ccccc1N1C(=O)CC(Sc2nccc(C)n2)C1=O (centres undefined),i,i,-6,i,i,i,i,i
CCC(=NCc1ccccc1)c1c(C(F)(F)F)[nH]n(-c2nc3ccccc3s2)c1=O,i,i,-15,i,i,x,x,x
CCN(CC)S(=O)(=O)c1cc(OC)c(Cl)cc1OC,i,i,-12,i,i,x,x,x
Nc1cc(Cl)ccc1C(=O)OCC(=O)NCC1CCCO1 (centres undefined),x,x,x,i,x,x,x,x
CCCCC(c1nnnn1Cc1ccco1)N1CCN(c2nc3ccccc3s2)CC1 (centres undefined),-16*,i,-10,i,i,48%*,i,33%*
CCOC(=O)c1c(C)oc2cc(Br)c(OC(C)C(=O)OCC)cc12 (centres undefined),i,i,-19,i,i,i,i,i
COc1ccc(NC(=O)CN2CCN(c3ccccn3)CC2)cc1Cl,i,i,-2,i,i,x,x,x
CC(C)c1ccc(S(=O)(=O)N(C)C2(C)CCS(=O)(=O)C2)cc1 (centres undefined),i,i,-5,i,i,x,x,x
O=C(CC1CCCC1)N1CCCC(Nc2ccc(F)cc2)C1 (centres undefined),i,i,-10,i,i,i,i,i
COC(=O)C(Cc1cccc(C)n1)(c1ccccc1)c1ccccc1,i,i,-10,i,i,x,x,x
O=C(Nc1ccc(F)cc1)c1sccc1SCc1cccc(C(F)(F)F)c1,-13*,i,-9,i,i,62%*,46%*,48%*
COC1CCCN(Cc2nc(Cc3ccccc3F)no2)C1 (centres undefined),i,i,-8,i,i,x,x,x
C/C(=C\c1ccco1)CN1CCN(Cc2ccc(C)o2)C(CCO)C1 (centres undefined),i,i,-11,i,i,x,x,x
CC(NC(=O)c1cccs1)c1ccc(Br)cc1 (centres undefined),i,i,-2,i,i,x,x,x
O=C(NCCc1ccc(Cl)cc1)c1ccc(S(=O)(=O)N2CCCC2)cc1,i,i,-11,i,i,x,x,x
